The source made the active and inactive calls. The calls are words filed in the database; no cut-off is given here.
Tests used:
[1] = tested on: Caulobacter vibrioides; test: Effect on DNA damage repair in Caulobacter vibrioides lacking alkB expression assessed as decrease in cell survival rate upto 1 ug/ml and measured after 2 days by agar dilution method; type: functional, organism-based; conditions: dose <= 1.0 µg/ml, time 2.0 day
Method in brief: (§1)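 Survival of Caulobacter wild type, ΔmutL and ΔalkB strains was tested across increasing drug doses. Cultures were serially diluted and spotted, and growth was scored along the dilution series. At least three independent experiments were run per strain, with mean and SEM of all repeats plotted.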

[2] = Binding affinity to GC-rich 5'-fluoro and 3'-TAMRA tagged 5'-TAT-AGG-GAC-AGC-CCT-ATA-3' hairpin DNA (unknown origin) assessed as thermal stabilization by measuring change in melting temperature at 1 uM incubated for 3 hrs by FRET analysis
Method in brief: (§2)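 Fluorophore/quencher-tagged hairpin DNA, AT-rich (Sequence 1) or GC-rich (Sequence 2), incubated with compound for 3 h or 24 h, then thermally melted. Melt curves were compared against a DNA-only control for the same sequence. Each reaction was run in triplicate.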

[3] = tested on: Caulobacter vibrioides; test: Effect on DNA damage repair in Caulobacter vibrioides lacking recN expression and expressing Gam-GFP reporter system assessed as fold increase in double stranded break by measuring Gam localization in cells at 0.5 ug/ml and measured after 2 hrs by fluorescence analysis; conditions: dose 0.5 µg/ml
[4] = tested on: Caulobacter vibrioides; test: Effect on DNA damage repair in Caulobacter vibrioides lacking uvrA expression and expressing Gam-GFP reporter system assessed as fold increase in double stranded break by measuring Gam localization in cells at 0.5 ug/ml and measured after 2 hrs by fluorescence analysis; type: functional; conditions: dose 0.5 µg/ml
[5] = tested on: Caulobacter vibrioides; test: Effect on DNA damage repair in Caulobacter vibrioides lacking mutL expression assessed as decrease in cell survival rate upto 1 ug/ml and measured after 2 days by agar dilution method; type: functional, organism-based; conditions: dose <= 1.0 µg/ml, time 2.0 day; method in brief: as §1
[6] = Binding affinity to GC-rich 5'-fluoro and 3'-TAMRA tagged 5'-TAT-AGG-GAC-AGC-CCT-ATA-3' hairpin DNA (unknown origin) assessed as thermal stabilization by measuring change in melting temperature at 1 uM incubated for 24 hrs by FRET analysis; method in brief: as §2
[7] = tested on: Caulobacter vibrioides; test: Induction of DNA damage in Caulobacter vibrioides assessed as increase in cell death upto 1 ug/ml and measured after 2 days by agar dilution method; type: functional, organism-based; conditions: dose <= 1.0 µg/ml, time 2.0 day, DDE = dose-dependent effect
[8] = Binding affinity to AT-rich 5'-fluoro and 3'-TAMRA tagged 5'-TAT-ATA-TAG-ATA-TTT-TTT-TAT-CTA-TAT-ATA-3' hairpin DNA (unknown origin) assessed as thermal stabilization by measuring change in melting temperature at 1 uM incubated for 3 hrs by FRET analysis; method in brief: as §2
[9] = tested on: Caulobacter vibrioides; test: Induction of DNA damage in Caulobacter vibrioides assessed as accumulation of SOS-induced YFP at 0.5 ug/ml incubated upto 2 hrs by fluorescence microscopy; type: functional, organism-based; conditions: dose 0.5 µg/ml
[10] = tested on: Caulobacter vibrioides; test: Effect on DNA damage repair in Caulobacter vibrioides lacking recA expression assessed as decrease in cell survival rate upto 1 ug/ml and measured after 2 days by agar dilution method; type: functional, organism-based; conditions: dose <= 1.0 µg/ml, time 2.0 day
[11] = Binding affinity to AT-rich 5'-fluoro and 3'-TAMRA tagged 5'-TAT-ATA-TAG-ATA-TTT-TTT-TAT-CTA-TAT-ATA-3' hairpin DNA(unknown origin) assessed as thermal stabilization by measuring change in melting temperature at 1 uM incubated for 24 hrs by FRET analysis; method in brief: as §2
[12] = tested on: Caulobacter vibrioides; test: Effect on DNA damage repair in Caulobacter vibrioides expressing Gam-GFP reporter system assessed as increase in double stranded break by measuring Gam localization in cells at 0.5 ug/ml and measured after 2 hrs by fluorescence analysis; type: functional; conditions: dose 0.5 µg/ml
Method in brief: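 Wild-type Caulobacter carrying a Gam-GFP reporter; after drug treatment, cells imaged by fluorescence microscopy and percentage of cells with Gam-GFP foci scored ([…] cells). Three independent experiments; mean and SD reported.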

[13] = tested on: Caulobacter vibrioides; test: Effect on DNA damage repair in Caulobacter vibrioides assessed as fold change as increase in rifampicin resistance colonies at 2 ug/ml incubated for 0.5 hrs followed by culture in new media and treated with rifampicin and measured after 48 hrs by colony formation assay; type: functional; conditions: dose 2 µg/ml
Method in brief: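 Caulobacter cells exposed to drug; rifampicin-resistant colony counts expressed as fold change relative to untreated control (no DNA damage). Three independent experiments; mean and SD reported.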

[14] = tested on: Caulobacter vibrioides; test: Effect on DNA damage repair in Caulobacter vibrioides expressing Gam-GFP reporter system assessed as increase in double stranded break by measuring Gam localization in cells at 2 ug/ml and measured after 2 hrs by fluorescence analysis; type: functional; conditions: dose 2 µg/ml
Method in brief: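 Wild-type Caulobacter carrying a Gam-GFP reporter was drug-treated and imaged by fluorescence microscopy. The readout was the percentage of cells with Gam-GFP foci, counting […] cells. Mean and SD are from three independent experiments.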

[15] = tested on: Caulobacter vibrioides; test: Effect on DNA damage repair in Caulobacter vibrioides lacking recO expression assessed as decrease in cell survival rate upto 1 ug/ml and measured after 2 days by agar dilution method; type: functional, organism-based; conditions: dose <= 1.0 µg/ml, time 2.0 day
[16] = tested on: Caulobacter vibrioides; test: Effect on DNA damage repair in Caulobacter vibrioides lacking DnaE2 expression assessed as decrease in cell survival rate upto 1 ug/ml and measured after 2 days by agar dilution method; type: functional, organism-based; conditions: dose <= 1.0 µg/ml, time 2.0 day
[17] = tested on: Caulobacter vibrioides; test: Effect on DNA damage repair in Caulobacter vibrioides lacking uvrA expression assessed as decrease in cell survival rate upto 1 ug/ml and measured after 2 days by agar dilution method; type: functional, organism-based; conditions: dose <= 1.0 µg/ml, time 2.0 day
[18] = tested on: Caulobacter vibrioides; test: Effect on DNA damage repair in Caulobacter vibrioides lacking recA, lexA and sidA expression assessed as decrease in cell survival rate upto 1 ug/ml and measured after 2 days by agar dilution method; type: functional, organism-based; conditions: dose <= 1.0 µg/ml, time 2.0 day
[19] = tested on: Caulobacter vibrioides; test: Effect on DNA damage repair in Caulobacter vibrioides lacking addAB expression assessed as decrease in cell survival rate upto 1 ug/ml and measured after 2 days by agar dilution method; type: functional, organism-based; conditions: dose <= 1.0 µg/ml, time 2.0 day
[20] = tested on: Caulobacter vibrioides; test: Effect on DNA damage repair in Caulobacter vibrioides lacking recN expression and expressing Gam-GFP reporter system assessed as fold increase in double stranded break by measuring Gam localization in cells at 2 ug/ml and measured after 2 hrs by fluorescence analysis; conditions: dose 2 µg/ml
[21] = tested on: Caulobacter vibrioides; test: Induction of DNA damage in Caulobacter vibrioides assessed as accumulation of SOS-induced YFP at 1 ug/ml incubated upto 2 hrs by fluorescence microscopy; type: functional, organism-based; conditions: dose 1.0 µg/ml
[22] = tested on: Caulobacter vibrioides; test: Effect on DNA damage repair in Caulobacter vibrioides lacking recR expression assessed as decrease in cell survival rate upto 1 ug/ml and measured after 2 days by agar dilution method; type: functional, organism-based; conditions: dose <= 1.0 µg/ml, time 2.0 day
[23] = tested on: Caulobacter vibrioides; test: Effect on DNA damage repair in Caulobacter vibrioides lacking uvrA expression and expressing Gam-GFP reporter system assessed as fold increase in double stranded break by measuring Gam localization in cells at 1 ug/ml and measured after 2 hrs by fluorescence analysis; type: functional; conditions: dose 1 µg/ml
[24] = tested on: Caulobacter vibrioides; test: Effect on DNA damage repair in Caulobacter vibrioides lacking recF expression assessed as decrease in cell survival rate upto 1 ug/ml and measured after 2 days by agar dilution method; type: functional, organism-based; conditions: dose <= 1.0 µg/ml, time 2.0 day
[25] = tested on: Caulobacter vibrioides; test: Effect on DNA damage repair in Caulobacter vibrioides lacking recN expression assessed as decrease in cell survival rate upto 1 ug/ml and measured after 2 days by agar dilution method; type: functional, organism-based; conditions: dose <= 1.0 µg/ml, time 2.0 day
[26] = tested on: Caulobacter vibrioides; test: Effect on DNA damage repair in Caulobacter vibrioides expressing Gam-GFP reporter system assessed as increase in double stranded break by measuring Gam localization in cells at 25 to 50 ug/ml and measured after 2 hrs by fluorescence analysis; type: functional, organism-based; conditions: dose 25-50 µg/ml

| SMILES | Activity [1] | ΔTm [2] | fold change (FC) [3] | Activity [4] | Activity [5] | ΔTm [6] | Activity [7] | ΔTm [8] | Activity [9] | Activity [10] | ΔTm [11] | Activity [12] | Activity [15] | Activity [16] | Activity [17] | Activity [18] | Activity [19] | Activity [22] | Activity [24] | Activity [25] | further results |
| --- | --- | --- | --- | --- | --- | --- | --- | --- | --- | --- | --- | --- | --- | --- | --- | --- | --- | --- | --- | --- | --- |
| CO[C@@]12[C@H](COC(N)=O)C3=C(C(=O)C(C)=C(N)C3=O)N1C[C@@H]1N[C@@H]12 [MITOMYCIN] | Active | 11.5 °C | 2 | 10% | Active | 11.8 °C | Dde | 12.6 °C | Active | Active | 12.8 °C | 5% | – | – | – | – | – | – | – | – | fold change (FC) [13]: 2.5 |
| COC(=O)c1cc(NC(=O)c2cc(NC(=O)CCCOc3cc4c(cc3OC)C(=O)N3CCC[C@H]3C=N4)cn2C)cn1C | – | 18.6 °C | – | – | – | 19.2 °C | – | 18.9 °C | – | – | 21.1 °C | – | – | – | – | – | – | – | – | – | – |
| COC(=O)c1cc(-c2ccc(NC(=O)c3cc(NC(=O)CCCOc4cc5c(cc4OC)C(=O)N4CCC[C@H]4C=N5)cn3C)cc2)cn1C | Active | 16.3 °C | – | – | Active | 17.4 °C | Dde | 15.7 °C | – | Active | 18.5 °C | – | Active | Active | Active | Active | Active | Active | Active | Active | Activity [14]: 5%; fold change (FC) [20]: 2; Activity [21]: Active; Activity [23]: 40% |
| COS(C)(=O)=O | – | – | – | – | – | – | – | – | – | – | – | – | – | – | Active | – | – | – | – | – | – |
| CCn1cc(C(=O)O)c(=O)c2cc(F)c(N3CCNCC3)cc21 | – | – | – | – | – | – | – | – | – | – | – | – | – | – | Active | – | – | – | – | – | Activity [26]: Active |
| COC(=O)c1cc2cc(NC(=O)c3cc(NC(=O)CCCOc4cc5c(cc4OC)C(=O)N4CCC[C@H]4C=N5)cn3C)ccc2s1 | Active | 15.6 °C | 2 | 56% | Active | 15.9 °C | Dde | 14 °C | Active | Active | 15.6 °C | 5% | Active | Active | Active | Active | Active | Active | Active | Active | – |

— ChEMBL document CHEMBL5104228, “Mechanistic insight into the repair of C8-linked pyrrolobenzodiazepine monomer-mediated DNA damage” (2022)
